The values that follow come from ChEMBL document CHEMBL3351593, “Potent nonimmunosuppressive cyclophilin inhibitors with improved pharmaceutical properties and decreased transporter inhibition” (J Med Chem, 2014).

Usually IC50 stands for the concentration at which inhibition is half-maximal. A high value points to lower potency. Usually AUC stands for the area under the concentration-time curve, a measure of exposure. The low end stands for low exposure, the high end for high exposure. As usually defined, the Ki is a measure of affinity in units of concentration, obtained from inhibition or displacement. A high value points to weaker binding. Broadly, the Kd is the free concentration of one partner at which half of the binding sites on the other are occupied at equilibrium, for simple one-to-one binding. The low end stands for a tighter complex, the high end for a looser complex. As usually defined, the CC50 is the concentration at which the toxic effect on the cells reaches its halfway point. Read a low CC50 as harm at low concentration. As usually defined, the EC50 is the concentration needed to bring the measured effect to its halfway point. Broadly, the logD is lipophilicity at a set pH, counting ionised and neutral species. Higher therefore signals a more lipophilic compound.

Structures are written as SMILES. Some results are limits rather than exact numbers.

Data set [1] concerns the target T1, Solute carrier organic anion transporter family member 1B3 (Homo sapiens, UniProt Q9NPD5).
T1 sequence (Q9NPD5 whole entry): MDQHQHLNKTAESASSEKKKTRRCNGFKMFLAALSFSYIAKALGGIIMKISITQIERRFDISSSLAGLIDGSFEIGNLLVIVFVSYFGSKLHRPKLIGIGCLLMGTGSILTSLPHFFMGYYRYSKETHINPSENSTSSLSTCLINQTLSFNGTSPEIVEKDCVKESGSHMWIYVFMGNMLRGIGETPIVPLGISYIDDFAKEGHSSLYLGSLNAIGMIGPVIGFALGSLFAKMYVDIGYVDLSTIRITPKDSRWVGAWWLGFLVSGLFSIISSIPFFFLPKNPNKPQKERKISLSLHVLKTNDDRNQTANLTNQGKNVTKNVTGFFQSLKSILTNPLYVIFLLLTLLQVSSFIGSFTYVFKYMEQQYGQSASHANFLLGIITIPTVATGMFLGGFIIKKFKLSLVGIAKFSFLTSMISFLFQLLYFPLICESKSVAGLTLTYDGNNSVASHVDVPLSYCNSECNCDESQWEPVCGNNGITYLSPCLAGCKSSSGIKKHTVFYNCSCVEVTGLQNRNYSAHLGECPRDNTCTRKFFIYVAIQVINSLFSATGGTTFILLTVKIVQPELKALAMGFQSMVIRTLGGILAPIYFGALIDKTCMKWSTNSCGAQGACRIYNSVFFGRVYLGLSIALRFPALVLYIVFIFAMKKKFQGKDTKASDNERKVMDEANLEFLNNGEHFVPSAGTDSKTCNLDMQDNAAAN
Put plainly: Inhibition of OATP1B3 (unknown origin) expressed in HEK293 cells using [3H]estradiol-17beta-glucuronide substrate. It counts as ADME, cell-based. In a few lines:
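Recombinant OATP1B1 or OATP1B3 expressed in HEK293 cells, with [3H]estradiol-17β-glucuronide as substrate; IC50 determined.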

Data set [2] in a line: AUC in dog blood at 1 mg/kg, po after 72 hrs. It counts as ADME, organism-based, Canis lupus familiaris. Also on record: time < 72 hr, dose 1 mg/kg, route oral. The conditions noted are these: whole blood. In short, it runs like this: (§1)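 Oral dosing as a solution in MEPC: rat 25 mg/kg, dog 1 mg/kg. Blood and plasma collected separately over 0−72 h and AUC computed for each matrix.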

Data set [3] can be described thus: AUC in rat blood at 25 mg/kg, po after 72 hrs. The class given is ADME, organism-based. More on the design: time < 72 hr, dose 25 mg/kg, route oral. The conditions noted are these: whole blood. In short, it runs like this: as §1
For data set [4], the target named is ATP-binding cassette sub-family C member 2 (Homo sapiens, UniProt Q92887). Nature of the data set: Inhibition of human MRP2 expressed in Sf9 cells inside out vesicles using CDCF substrate. In short, it runs like this:
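Inside-out vesicles from baculovirus-infected Sf9 cells expressing hMRP2, with CDCF as probe. ATP-dependent uptake taken as uptake with ATP minus uptake with AMP. Remaining activity calculated as uptake with inhibitor divided by uptake without, and the inhibition value derived from that.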

The target of data set [5] is Peptidyl-prolyl cis-trans isomerase B (Homo sapiens, UniProt P23284). Nature of the data set: Binding affinity to human cyclophilin B by surface plasmon resonance method. In a few lines: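 Biotinylated cyclophilin proteins examined by single-cycle kinetics SPR. Running buffer 10 mM HEPES pH 7.4, 150 mM NaCl, 0.05% P20, 3% DMSO, with inhibitor. Each concentration injected for 1 min at 50 μL/min, then 10 min dissociation. kon, koff and KD obtained from a 1:1 binding fit.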
Chain of Peptidyl-prolyl cis-trans isomerase B (P23284 whole entry): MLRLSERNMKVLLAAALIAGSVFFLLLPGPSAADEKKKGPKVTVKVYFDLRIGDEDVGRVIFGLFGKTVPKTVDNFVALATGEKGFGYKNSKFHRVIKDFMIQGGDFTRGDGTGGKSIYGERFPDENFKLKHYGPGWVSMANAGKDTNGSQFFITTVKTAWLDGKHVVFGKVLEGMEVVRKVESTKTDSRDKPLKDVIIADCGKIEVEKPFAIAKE

Another data set concerns the target T2, Cytochrome P450 2C8 (Homo sapiens, UniProt P10632).
T2 sequence (P10632 whole entry): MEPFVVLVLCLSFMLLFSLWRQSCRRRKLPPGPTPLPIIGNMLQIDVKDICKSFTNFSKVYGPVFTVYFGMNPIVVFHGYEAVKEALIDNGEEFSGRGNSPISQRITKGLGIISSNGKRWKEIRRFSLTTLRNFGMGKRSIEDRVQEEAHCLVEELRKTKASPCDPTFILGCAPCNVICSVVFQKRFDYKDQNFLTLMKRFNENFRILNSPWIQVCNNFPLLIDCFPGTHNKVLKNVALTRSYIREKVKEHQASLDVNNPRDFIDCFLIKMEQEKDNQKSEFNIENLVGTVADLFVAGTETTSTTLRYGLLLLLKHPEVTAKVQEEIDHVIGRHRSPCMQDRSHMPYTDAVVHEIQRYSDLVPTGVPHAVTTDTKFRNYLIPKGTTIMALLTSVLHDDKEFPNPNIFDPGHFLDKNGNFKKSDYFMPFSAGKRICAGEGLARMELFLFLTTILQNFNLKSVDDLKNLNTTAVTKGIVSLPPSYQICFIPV
Nature of the data set: Inhibition of CYP2C8 (unknown origin). The class given is ADME.

Data set [6] is described as follows: Cytotoxicity against human MT4 cells by CDCF probe based assay. The class given is cell-based.
Another data set deals with Hepatitis C virus. Nature of the data set: Antiviral activity against HCV subtype 1a in human Huh7.5 cells expressing subgenomic HCV replicons and coexpressing luciferase reporter gene. It counts as functional, cell-based, Hepacivirus hominis. The conditions noted are these: Huh-7. In a few lines:
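Stable Huh7.5 lines carrying genotype 1a or 1b subgenomic replicons with luciferase reporter, made by RNA electroporation and G418 selection. Assay run in phenol red-free DMEM without G418, sixteen half-log compound dilutions, in triplicate. Luciferase signal read after 72 h relative to DMSO controls, giving EC50.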
(Replicon systems follow genome replication, usually without infectious particles.)

Another data set addresses Cytochrome P450 2D6 (Homo sapiens, UniProt P10635). Nature of the data set: Inhibition of CYP2D6 (unknown origin). It counts as ADME.
Data set [7] in a line: Lipophilicity, log D of the compound. To be noted: octanol/water. It counts as physicochemical.
Another data set has as its target Cytochrome P450 2C19 (Homo sapiens, UniProt P33261). Nature of the data set: Inhibition of […] (unknown origin). The class given is ADME.
The target in the next data set is Cytochrome P450 3A4 (Homo sapiens, UniProt P08684). Put plainly: Inhibition of CYP3A4 (unknown origin). It counts as ADME.
Chain of Cytochrome P450 3A4 (P08684 whole entry): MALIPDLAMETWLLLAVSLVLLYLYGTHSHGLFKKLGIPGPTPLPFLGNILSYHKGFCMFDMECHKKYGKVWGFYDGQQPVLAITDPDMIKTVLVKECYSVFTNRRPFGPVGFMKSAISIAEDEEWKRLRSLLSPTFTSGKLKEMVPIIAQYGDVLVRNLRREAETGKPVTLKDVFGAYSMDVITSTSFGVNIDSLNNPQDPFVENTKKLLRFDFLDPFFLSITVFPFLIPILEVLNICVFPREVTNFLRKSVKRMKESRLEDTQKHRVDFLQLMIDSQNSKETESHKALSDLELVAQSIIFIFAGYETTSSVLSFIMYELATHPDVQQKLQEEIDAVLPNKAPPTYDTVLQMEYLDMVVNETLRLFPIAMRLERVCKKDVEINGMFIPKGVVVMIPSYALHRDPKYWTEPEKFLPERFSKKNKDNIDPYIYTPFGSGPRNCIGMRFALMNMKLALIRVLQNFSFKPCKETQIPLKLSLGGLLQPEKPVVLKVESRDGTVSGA

Chain of ATP-binding cassette sub-family C member 2 (Q92887 whole entry): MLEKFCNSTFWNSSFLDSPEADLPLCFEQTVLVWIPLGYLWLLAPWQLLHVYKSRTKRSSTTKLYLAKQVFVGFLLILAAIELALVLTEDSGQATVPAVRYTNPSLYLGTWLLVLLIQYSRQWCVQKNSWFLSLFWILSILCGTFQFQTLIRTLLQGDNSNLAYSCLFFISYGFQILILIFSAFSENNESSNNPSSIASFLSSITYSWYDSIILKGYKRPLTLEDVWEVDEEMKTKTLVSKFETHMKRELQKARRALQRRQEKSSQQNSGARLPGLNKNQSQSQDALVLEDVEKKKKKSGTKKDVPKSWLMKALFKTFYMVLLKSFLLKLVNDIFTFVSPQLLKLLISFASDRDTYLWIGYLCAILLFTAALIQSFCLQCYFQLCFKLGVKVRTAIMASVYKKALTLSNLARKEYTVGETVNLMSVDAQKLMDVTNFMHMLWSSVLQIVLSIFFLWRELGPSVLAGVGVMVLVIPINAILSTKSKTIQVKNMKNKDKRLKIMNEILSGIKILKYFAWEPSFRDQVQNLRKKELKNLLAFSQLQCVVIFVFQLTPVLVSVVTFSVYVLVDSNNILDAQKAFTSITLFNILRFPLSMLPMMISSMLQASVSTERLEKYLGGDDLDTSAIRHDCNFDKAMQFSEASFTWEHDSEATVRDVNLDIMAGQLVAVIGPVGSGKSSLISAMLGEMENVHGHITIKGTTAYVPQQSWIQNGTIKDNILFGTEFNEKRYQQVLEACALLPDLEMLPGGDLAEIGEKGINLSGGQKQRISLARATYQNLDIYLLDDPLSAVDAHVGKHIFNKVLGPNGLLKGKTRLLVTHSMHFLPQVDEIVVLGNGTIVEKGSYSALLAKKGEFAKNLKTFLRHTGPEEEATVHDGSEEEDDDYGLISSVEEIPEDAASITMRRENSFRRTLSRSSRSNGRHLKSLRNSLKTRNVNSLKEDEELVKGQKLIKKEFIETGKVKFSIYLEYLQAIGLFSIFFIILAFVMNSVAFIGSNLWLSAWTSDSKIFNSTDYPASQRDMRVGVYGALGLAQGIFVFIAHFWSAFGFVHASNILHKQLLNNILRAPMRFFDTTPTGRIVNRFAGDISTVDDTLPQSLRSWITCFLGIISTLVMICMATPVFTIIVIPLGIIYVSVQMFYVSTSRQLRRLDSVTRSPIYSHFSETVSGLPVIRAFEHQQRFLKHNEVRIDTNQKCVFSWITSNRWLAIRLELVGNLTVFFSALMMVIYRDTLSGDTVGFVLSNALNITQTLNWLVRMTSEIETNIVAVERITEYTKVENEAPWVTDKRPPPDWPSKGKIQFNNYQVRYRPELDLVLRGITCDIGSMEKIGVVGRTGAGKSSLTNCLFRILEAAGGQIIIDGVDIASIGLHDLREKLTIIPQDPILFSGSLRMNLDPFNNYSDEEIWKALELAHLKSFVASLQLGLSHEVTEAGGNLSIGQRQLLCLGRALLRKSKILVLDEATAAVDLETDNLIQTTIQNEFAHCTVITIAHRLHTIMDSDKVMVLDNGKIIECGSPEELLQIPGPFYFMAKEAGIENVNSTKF
Chain of Cytochrome P450 2C19 (P33261 whole entry): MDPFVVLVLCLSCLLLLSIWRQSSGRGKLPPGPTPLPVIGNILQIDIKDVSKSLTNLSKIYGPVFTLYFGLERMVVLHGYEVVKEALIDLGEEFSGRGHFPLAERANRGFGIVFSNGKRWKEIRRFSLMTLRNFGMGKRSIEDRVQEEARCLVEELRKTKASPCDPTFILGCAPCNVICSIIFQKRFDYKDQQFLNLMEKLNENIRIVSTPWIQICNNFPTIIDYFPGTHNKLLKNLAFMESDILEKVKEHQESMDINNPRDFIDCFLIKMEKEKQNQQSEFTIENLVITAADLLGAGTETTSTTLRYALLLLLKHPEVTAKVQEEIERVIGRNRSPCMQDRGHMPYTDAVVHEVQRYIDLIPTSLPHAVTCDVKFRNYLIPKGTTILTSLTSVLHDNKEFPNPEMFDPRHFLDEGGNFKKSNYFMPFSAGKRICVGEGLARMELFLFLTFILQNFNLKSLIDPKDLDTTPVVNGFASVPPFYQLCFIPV
Chain of Cytochrome P450 2D6 (P10635 whole entry): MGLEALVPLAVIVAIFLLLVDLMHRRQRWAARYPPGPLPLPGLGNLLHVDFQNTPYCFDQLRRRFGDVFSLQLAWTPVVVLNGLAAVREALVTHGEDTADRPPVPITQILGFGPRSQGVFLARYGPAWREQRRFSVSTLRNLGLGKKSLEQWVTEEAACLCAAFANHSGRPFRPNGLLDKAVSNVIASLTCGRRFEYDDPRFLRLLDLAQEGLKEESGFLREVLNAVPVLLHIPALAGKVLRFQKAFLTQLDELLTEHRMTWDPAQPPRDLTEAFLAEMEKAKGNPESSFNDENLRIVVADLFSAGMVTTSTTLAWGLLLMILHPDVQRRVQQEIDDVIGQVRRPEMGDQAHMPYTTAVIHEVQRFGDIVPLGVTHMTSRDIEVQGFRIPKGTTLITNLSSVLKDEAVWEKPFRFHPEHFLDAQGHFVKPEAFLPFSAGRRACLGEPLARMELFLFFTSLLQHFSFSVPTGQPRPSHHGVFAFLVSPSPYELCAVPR

`C/C=C/C[C@@H](C)[C@@H](O)[C@H]1C(=O)N[C@@H](CC)C(=O)N(C)[C@H](C)C(=O)N(C)[C@@H]([C@@H](C)CN2CCN(CCOC)CC2)C(=O)N[C@@H](C(C)C)C(=O)N(C)[C@@H](CC(C)C)C(=O)N[C@@H](C)C(=O)N[C@H](C)C(=O)N(C)[C@@H](CC(C)C)C(=O)N(C)[C@@H](CC(C)C)C(=O)N(C)[C@@H](C(C)C)C(=O)N1C`: the IC50 is 880 nM in [1]; greater than 40 µM against Cytochrome P450 2C8; greater than 40 µM against Cytochrome P450 2D6; greater than 40 µM against Cytochrome P450 2C19; greater than 40 µM against Cytochrome P450 3A4. In addition, the AUC at 72 h in data set [2] turned out to be 22.1 µM·h; in data set [3], 58.4 µM·h. The affinity in data set [4] corresponds to a Ki of 140 µM. In data set [5], this compound registered a Kd of 1.2 nM. The CC50 in data set [6] is greater than 50 µM. Also, it took 70 nM to reach a half-maximal effect in the data set with Hepatitis C virus (EC50). In addition, the pH-dependent lipophilicity (logD) in data set [7] was 3.9.

`C/C=C/C[C@@H](C)[C@@H](O)[C@H]1C(=O)N[C@@H](CC)C(=O)N(C)[C@H](C)C(=O)N(CC)[C@@H](C(C)C)C(=O)N[C@@H](C(C)C)C(=O)N(C)[C@@H](CC(C)C)C(=O)N[C@@H](C)C(=O)N[C@H](C)C(=O)N(C)[C@@H](CC(C)C)C(=O)N(C)[C@@H](CC(C)C)C(=O)N(C)[C@@H](C(C)C)C(=O)N1C` [ALISPORIVIR] displayed an IC50 in data set [1] of 220 nM. For the same compound, the results for the area under the curve (AUC) at 72 h in data set [2] and in data set [3] were 2.19 µM·h and 22.1 µM·h, respectively. This compound also returned a Ki in data set [4] of 18 µM. Binding in data set [5] was characterised by a dissociation constant (Kd) of 1 nM. In addition, the CC50 in [6] is greater than 20 µM. Moreover, the EC50 with Hepatitis C virus was 70 nM. In data set [7], this compound registered a logD greater than 6.
